LMPTP inh: LMPTP (human) inhibition; 360,000 tested, 0.22% active; inhibition, % at 20 µM; P24666; recombinant LMPTP-A, OMFP fluorogenic substrate, fluorescence intensity;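 active = compounds that cut the enzyme signal by at least half of the control window in the single-dose screen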
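Buffer or medium: Bis-Tris pH 6.0, DTT, detergent; Assay system: LMPTP-A enzyme; Quantity: 0.625 nM enzyme; Detection: endpoint fluorescence intensity; Times: 50 min dark incubation at room temperature; Controls: substrate-only low control, DMSO enzyme-plus-substrate high control; Doses: single 20 µM dose; Read-out: percent inhibition versus substrate-only and uninhibited controls; Reagent: 400 µM OMFP.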
DNMT1 inh: DNMT1 (human) enzyme inhibition | inhibition (reported as % activation of signal), % at 10 µM | 360,000 tested, 0.83% active | P26358 | DNMT1 molecular beacon, Hinp1I cleavage, fluorescence; in the data active = inhibition above about 50%
Target sequence (P26358 504-1616 limits assumed): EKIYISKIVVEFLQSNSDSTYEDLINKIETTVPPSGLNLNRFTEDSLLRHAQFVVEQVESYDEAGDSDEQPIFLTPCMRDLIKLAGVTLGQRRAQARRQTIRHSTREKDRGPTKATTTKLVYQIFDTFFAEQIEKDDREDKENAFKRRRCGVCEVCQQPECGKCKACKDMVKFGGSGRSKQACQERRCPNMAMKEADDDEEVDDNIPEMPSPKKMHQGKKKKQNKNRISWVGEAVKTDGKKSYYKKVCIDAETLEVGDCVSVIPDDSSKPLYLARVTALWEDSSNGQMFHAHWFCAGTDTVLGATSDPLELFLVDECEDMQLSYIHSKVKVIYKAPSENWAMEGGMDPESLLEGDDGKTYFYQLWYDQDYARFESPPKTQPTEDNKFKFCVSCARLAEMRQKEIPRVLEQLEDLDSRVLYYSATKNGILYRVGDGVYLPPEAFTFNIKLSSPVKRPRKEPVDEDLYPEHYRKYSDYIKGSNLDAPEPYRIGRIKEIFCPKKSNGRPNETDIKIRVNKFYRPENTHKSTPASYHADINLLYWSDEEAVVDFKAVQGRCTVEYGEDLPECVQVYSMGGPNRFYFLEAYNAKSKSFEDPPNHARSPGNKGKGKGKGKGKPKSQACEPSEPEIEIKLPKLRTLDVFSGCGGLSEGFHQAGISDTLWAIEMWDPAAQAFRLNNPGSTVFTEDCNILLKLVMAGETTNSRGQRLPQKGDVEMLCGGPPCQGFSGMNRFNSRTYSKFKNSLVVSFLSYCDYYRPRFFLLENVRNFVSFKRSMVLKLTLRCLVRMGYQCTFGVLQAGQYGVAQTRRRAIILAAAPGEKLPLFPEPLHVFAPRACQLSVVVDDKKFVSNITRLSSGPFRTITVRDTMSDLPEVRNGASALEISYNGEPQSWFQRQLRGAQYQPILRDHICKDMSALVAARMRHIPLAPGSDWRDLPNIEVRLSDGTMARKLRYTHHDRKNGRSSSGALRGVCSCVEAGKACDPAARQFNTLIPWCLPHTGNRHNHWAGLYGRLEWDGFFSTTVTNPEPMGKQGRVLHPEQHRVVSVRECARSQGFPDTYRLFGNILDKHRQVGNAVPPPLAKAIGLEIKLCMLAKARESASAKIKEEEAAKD
STEP block: inhibitors of human striatal-enriched phosphatase STEP. P54829. recombinant STEP, OMFP fluorogenic substrate, fluorescence. inhibition, % at 20 µM. 360,000 tested, 0.25% active. AID 588621;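 active = inhibition at 20 µM, scaled per plate between control wells, above about 37%, limit read from the data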
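Assay system: isolated STEP enzyme / Timing: 20 min at room temperature, dark / Doses: 20 µM, 1% DMSO / Technique: fluorescence intensity, excitation 480 nm, emission 540 nm / Reagent: fluorogenic phosphatase substrate OMFP at 25 µM final / Measure: percent inhibition scaled to no-enzyme and uninhibited-enzyme controls, plate-pattern corrected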
Scp-1 inhibitor: inhibitors of human Scp-1 phosphatase | Recombinant Scp1, phosphopeptide, malachite green phosphate absorbance | inhibition, % at 20 µM | 340,000 tested, 0.88% active;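 active = inhibition above about 50% at 20 µM, limit read from the data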
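Material – SCP-1 phosphatase catalytic domain, residues 76-261 · Buffer or medium – Acidic Tris acetate buffer with magnesium and detergent · Also added – Phospho 17-mer peptide substrate · Compound – single 20 µM dose, 1% DMSO · Times – 45 min room-temperature reaction, 5 min colour, 30 min stabiliser · Technique – Phosphate-binding colour reagent, absorbance read at 630 nm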
NadD inh: inhibitors of Staphylococcus aureus NadD; purified NadD enzyme, colorimetric absorbance read-out; inhibition, % at 20 µM; 360,000 tested, 0.78% active; AID 602399; in the data active = inhibition above about 26%
SUMO1 PPI mod: modulators of human SUMO1-mediated protein-protein interactions; AID 602429; 360,000 tested, 0.33% active; P63165; SUMO1 binding to a labelled peptide, TR-FRET, 1 h; inhibition, % at 20 µM; in the data active = inhibition above about 37%
Each line names hits and unclear results; the compound was inactive in the other large screens. Most compounds without a hit are left out; they make up all but 2.4% or so of the library.

O=C(Nc1nc([C@@H]2O[C@H](CO)[C@@H](O)[C@H](O)[C@H]2O)cs1)NC(c1ccccc1)c1ccccc1	none (no result: Scp-1 inhibitor)
COc1ccc(OCC(=O)OCC(=O)Nc2ccc3[nH]c(=O)[nH]c3c2)cc1	SUMO1 PPI mod 62
S=C(NCCCN1CCOCC1)Nc1ccc(Cl)cc1	none
O=C(COc1ccc(Cl)cc1Cl)N/N=C/c1cccnc1	none
COC(=O)Cn1c(C)c(C#N)c2ccccc21	none
CN(C)c1ccc(C=c2c3cc(O)ccc3n3c2cc(-c2ccccc2)[n+]3C)cc1	LMPTP inh 94, SUMO1 PPI mod 69
COc1ccc(NC(=O)NCCCN2CCCC2=O)c(OC)c1	none
Cc1cccc2c(N=Nc3ccc(S(=O)(=O)Nc4ccc(Cl)cc4)cc3[N+](=O)[O-])c(O)[nH]c12	NadD inh 33
CC1=CC(C)(C)N(C(=O)CN2C(=O)CCC2=O)c2ccc(C)cc21	none
CCCNC(=O)Nc1ccc(F)c(Cl)c1	none
Nc1c(C(=O)Nc2ccc(Br)cc2)sc2nc(N3CCOCC3)c3c(c12)CCCC3	DNMT1 inh 50 (no result: Scp-1 inhibitor)
COc1ccc(/C=C/C(=O)OCC(=O)NCC2CCCO2)cc1 (centres undefined)	none
CCOC(=O)N1CCN(C(=O)CCNS(=O)(=O)c2ccccc2)CC1	none
CCOC(=O)c1c(NC(=O)CSc2nnc(C)c(=O)[nH]2)sc(C)c1-c1ccc(C)cc1	SUMO1 PPI mod 38
Cc1nnc(SCC2=C(C(=O)O)N3C(=O)C(NC(=O)Cc4ccccc4)C3SC2)s1 (centres undefined)	none
Cc1cccc2cc(/C=C3\N=C(c4ccccc4)OC3=O)c(N3CCOCC3)nc12	NadD inh 32
Cc1c(Br)c([N+](=O)[O-])nn1CC(=O)NCCc1ccc(Cl)cc1	SUMO1 PPI mod 43
CCOC(=O)c1ccc(N2C(=O)c3n[nH]c(C)c3C2c2ccc(OC)cc2)cc1 (centres undefined)	none
CN(C)c1ccc(C=c2c3ccccc3n3c2c2ccccc2[n+]3C)cc1	LMPTP inh 78, NadD inh 54, SUMO1 PPI mod 119
O=C(NC(=S)Nc1cc(S(=O)(=O)N2CCOCC2)ccc1O)c1ccco1	none
O=C(NC1(C(F)(F)F)N=C(c2ccccc2)NC1=O)c1ccccc1F (centres undefined)	none
CCn1cc(C(=O)O)c(=O)c2cc(F)c(N3CCN(C(=S)NC(=O)c4ccc(F)cc4)CC3)cc21	LMPTP inh 68
CCn1cc(C(=O)O)c(=O)c2cc(F)c(N3CCN(C(=S)NC(=O)c4c(OC)cccc4OC)CC3)cc21	LMPTP inh 65
Cc1c(Br)c([N+](=O)[O-])nn1CC(=O)NCc1ccccc1	none
Cc1cnc(CN(C)C(=O)C2CCC(=O)N(CCc3ccc(Cl)cc3)C2)[nH]1 (centres undefined)	SUMO1 PPI mod 40 (no result: Scp-1 inhibitor)
Cc1ccc(C(=O)O)cc1N1C(=O)c2cccc3c([N+](=O)[O-])ccc(c23)C1=O	DNMT1 inh 60
COc1cc(N=c2ssnc2Cl)cc(OC)c1OC	LMPTP inh 57
COc1ccccc1C(=O)Nc1ccnn1C1CCN(Cc2cc(C)c(C)cc2C)CC1	none
COc1ccccc1-n1c(SCC(=O)N2CCOCC2)nc2ccccc2c1=O	none
FC(F)(F)c1ccc(C2[C@H]3CN(Cc4ccc(-c5ccccc5)cc4)[C@H](c4ccccc4)C34CC2(c2cccnc2)C4)cc1 (some centres undefined)	none (no result: LMPTP inh, DNMT1 inh, STEP block, NadD inh, SUMO1 PPI mod)
COc1ccc(-n2nc3c(N4CCC(C(=O)NCc5ccco5)CC4)nnc(C)c3c2C)cc1	LMPTP inh 53
N=C1S/C(=C\c2ccco2)C(=O)N1c1nccs1	none
N#CC(=Cc1ccccn1)c1nc(-c2ccc(Cl)cc2)cs1	none (no result: Scp-1 inhibitor)
COCCn1c(SCC(=O)Nc2ccc3c(c2)OCCO3)nnc1-c1c[nH]c2ccccc12	none
C=CCSc1nc2c(sc3nc(C)cc(C)c32)c(=O)[nH]1	none
O=C(C[n+]1cccc2ccccc21)c1ccc(Br)cc1	none
CC(C)(C)OC(=O)NCc1ccc(CNC(=O)c2ncn(Cc3ccccc3)c2C(=O)NCc2ccc(CNC(=O)OC(C)(C)C)cc2)cc1	none
NS(=O)(=O)c1ccc(N=Nc2c[nH]c(=O)c(O)c2)cc1	Scp-1 inhibitor 70
Cc1ccc(/C=C2\SC(=S)N(CCC(=O)NNC(=O)c3ccc(O)cc3)C2=O)cc1	NadD inh 45
CCn1cc(C(=O)O)c(=O)c2cc(F)c(N3CCN(C(=S)NC(=O)c4ccc(F)c(F)c4)CC3)cc21	LMPTP inh 52
O=C(O[C@@H]1OC2COC(=O)c3cc(O)c(O)c(O)c3-c3c(cc(O)c(O)c3O)C(=O)O[C@@H]([C@H]1O)[C@@H]2O)c1cc(O)c(O)c(O)c1	DNMT1 inh 90, Scp-1 inhibitor 50, SUMO1 PPI mod 46
CC(=O)c1ccc(OCCCC(=O)OCC(=O)Nc2ccc3[nH]c(=O)[nH]c3c2)cc1	SUMO1 PPI mod 76
CCN(C(=O)COc1ncnc2ccccc12)C1CCCCC1	none
Cc1cc(N)c2cc(NC(=O)/C=C/c3ccccc3Cl)ccc2n1	DNMT1 inh 53, SUMO1 PPI mod 89
O=c1c2c3c(sc2nc2n1CCCCC2)CCC3	none
Cc1ccc(-n2nc3c(=O)n(CC(=O)NCc4cccs4)nc(C)c3c2C)cc1	none
CC1=CC(C)(C)N(C(=O)CSc2ncn[nH]2)c2ccc(C)cc21	SUMO1 PPI mod 43
CC(C)(C)OC(=O)NCCCCCNC(=O)c1[nH]cnc1C(=O)Nc1ccc(Cl)cc1	none
Nc1cc2[nH]c(=O)c3ccccc3c2cc1[N+](=O)[O-]	SUMO1 PPI mod 50
COc1ccc(CCC(=O)Nc2c(-c3ccc(N(C)C)cc3)[nH][nH]c2=O)cc1	DNMT1 inh 58, SUMO1 PPI mod 47 (no result: Scp-1 inhibitor)
N#CCc1ccc(NC(=O)/C=C/c2ccc([N+](=O)[O-])o2)cc1	none
O=c1[nH]nc(-c2ccccc2)c2ccccc12	none
CC1CC2=C(NC(=S)NC2c2cccc(F)c2)/C(=C/c2cccc(F)c2)C1 (centres undefined)	none
Cn1ccnc1SCC(=O)c1ccc(O)cc1	none
CC(CC(=O)OCC(=O)Nc1ccc2[nH]c(=O)[nH]c2c1)c1ccccc1 (centres undefined)	SUMO1 PPI mod 46
Cc1ccc(-n2nc3c(N4CCC(C(=O)NCc5ccc(C)o5)CC4)nnc(C)c3c2C)cc1	LMPTP inh 65
CCn1cc(C(=O)O)c(=O)c2cc(F)c(N3CCN(C(=S)NC(=O)c4cccc(F)c4)CC3)cc21	LMPTP inh 66
CC(C)(C)c1ccc(C(=O)NNc2cc(N3CCCCC3)nc(N3CCCCC3)n2)cc1	none
Cc1csc(NC(=O)c2cc(C)nc3ccccc23)n1	none
CCn1c(SCC(=O)Nc2ncc(C(F)(F)F)cc2Cl)nnc1-c1ccccc1	none
O=C(NC1CCCCC1)c1sc(=S)n2c1[nH]c(=O)c1ccccc12	Scp-1 inhibitor 80
CCSc1nnc2ccc(-c3cccs3)nn12	none
CN(C)S(=O)(=O)c1cccc(NC(=O)c2cc3c(=O)n4ccccc4nc3s2)c1	none
COc1ccc(NC(=O)Nc2cc3oc4ccccc4c3cc2OC)cc1	SUMO1 PPI mod 59
COc1ccccc1C(=O)NCC(=O)OCC(=O)Nc1ccc2[nH]c(=O)[nH]c2c1	SUMO1 PPI mod 47
Cc1onc(-c2ccccc2Cl)c1C(=O)OCC(=O)Nc1cccc(S(=O)(=O)N(C)C)c1	none

Compound activity as filed in PubChem.
